Source: PubChem BioAssay AID588399 (Southern Research Specialized Biocontainment Screening …, 2011)
Results filed as inconclusive are left out. The source made the active and inactive calls.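 Rule for the calls: active = toxic compounds, with cells under 80% alive at a tested dose; inconclusive = one replicate called active, the other inactive; inactive = the rest.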

tested on: Bladder 5637 cells viability, CellTiter-Glo, 72 h; assay: cytotoxicity in 5637 bladder cells, dose response, cytotoxicity control for bacterial capsule biogenesis inhibitors, cell-based, set 4 (AID 588399); conditions: not given
How it was run: (§1)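 Benchmarks: Hyamine toxic control, untreated cells reference; system: bladder carcinoma 5637 cell line; replication: duplicate testing of each compound; incubation: 72 h treatment; compound: 8 concentrations, 2.3–300 µM; measured by: CellTiter-Glo luminescence; evaluation: % viability vs untreated cells, CC50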

SMILES | CC50 [µM]
COc1ccc2nc(NC(=O)c3ccc(Br)s3)[nH]c2c1 | 4.43
O=C(Nc1ccc(Cl)cc1)c1ccc2[nH]ccc2c1 | 14.1
COc1ccc2nc(NC(=O)c3cc(Br)c(Br)s3)[nH]c2c1 | < 2.34
O=C(Nc1cccnc1)c1ccc2ncsc2c1 | 28.3
O=C(Nc1nc2ccc(OC(F)(F)F)cc2s1)c1ccc(Br)s1 | 24.6

tested on: not listed separately; assay: as above; conditions: Bladder 5637 cells viability, CellTiter-Glo, 72 h; at 300 µM (top of the series)
How it was run: as §1

SMILES | viability
O=C(Nc1ccccn1)c1ccc2nc[nH]c2c1 | 94.7% (inactive)
O=C(NCc1ccco1)c1ccc2nc[nH]c2c1 | 111% (inactive)
COc1ccc(NC(=O)c2ccc3nc[nH]c3c2)cc1 | 104% (inactive)
O=C(Nc1ccc(F)cc1)c1ccc2nc[nH]c2c1 | 83% (inactive)
O=C(Nc1ccc(Br)cc1)c1ccc2ncsc2c1 | 142% (inactive)
